This sample holds only a part of the variants without activity.

Sequences and labels used below:
B1: tRNA (parent)
chain: GUUCCGUUGGCGUAAUGGUAACGCGUCUCCCUCCUAAGGAGAAGACUGCGGGUUCGAGUCCCGUACGGAACG

Variants of B1 are the subject of this data set. Kind of data set: yeast fitness relative to wild type (ratio to wild type); higher = fitter; tRNA-Arg(CCU), competitive growth, 37 C, YPD. The method, boiled down:
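Start and end populations of a pooled competition were compared by 100-nucleotide paired-end sequencing of gene amplicons. The Saccharomyces cerevisiae strains carried tRNA-Arg(CCU) gene variants at the native genomic locus, synthesised with a 3% per-site mutation rate at 69 sites, and competed in YPD at 37°C for 24 hours in six parallel replicates. Darwinian fitness relative to wild type was based on the change in genotype frequencies. Genotypes required ≥ 100 starting reads, and estimates < 0.5 were set to 0.5.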
Turning to GUUCCGUUGGCGUAAUGGUAACGCGUCACCCUCCUAAGGAGAAGACUGCGGGUACGAGUCCCGUACGGAACG, the yeast fitness is 0.594.
GUUCCGUUGGCGUAAUGGUAACGCGUCCCCCUCCUAAGGAGAAGACUGUGGGUUCGAGUCCCGUACGGAACG: the yeast fitness was determined as 0.905.
On to GUUCCGUUGGCGUAAUGGUAACGCGUCCCCUUCCUAAGGAGAAGACUGCGGGUUCGAGUUCCGUACGGAACG, for which the yeast fitness was at most 0.5.
In the case of GUUCCGUUGGCGUAAUGGUAACGCGUCCCCCUCCUAAGGAGACGACUGCGGGUUCGAGUCCCGUACGGAACG, the yeast fitness worked out at 0.758.
The result for GUUCCGUUGGCGUAAUGGUAACGCGUCCCCCUCCUAAGGAGAGGACUGCGGGUUCGAGUCCCGUACGGAACG reads 0.976; that for GUUCCGUUGGCGUAAUGGUAACGCGUCCCCCUCCUAAGGAGAAGACUGCGGAUUCGAGUCUCGUACGGAACG, 0.698.
The result for GUUCCGUUGGCGUAAUGGUAACGCGUCCCCCUCCUAAGGAGGAGACAGCGGGUUCGAGUCCCGUACGGAACG reads 0.535; that for GUUCCGUUGGCGUAAUGGUAACGCGUCCCCCUCCUCAGGAGAAGACUGCGGGUUCGAGUCCCGUACCGAACG, 0.539; that for GUUCCGUUGGCGUAAUGGUAACGCGUCCGGCUCCUGAGGAGAAGACUGCGGGUUCGAGUCCCGUACGGAACG, at most 0.5.
In the case of GUUCCGUUGGCGUAAUGGUAACGCGUCCCCCUCCUAAGGAGAAGACUGGGGGUUCGAGCCCCGUACGGAACG, the yeast fitness is at most 0.5.
As to GUUCCGUUGGCGUAAUGGUAACGCGUCCCCCUCCUAAGGAGAAGACUGCGGGUUCGAGUCUCGUACGGUACG, the yeast fitness was 0.727.
The result for GUUCCGUUGGCGUAAUGGUAACGCGUCCCCCUCCUAAGGAGACCACUGCGGGUUCGAGUCGCGUUCGGAACG reads at most 0.5.
The value for GUUCCGUUGGCGUAAUGGUAACGCGUCCCCCUCCUAAGGGGAAGCCUGCGGGUUCGAGUCCCGUACGGAUCG was 0.911; that for GUUCCGUUGGCGUAAUGGUAACGCGUCCCCCUCCUAAGGAGAAGACUGCUGGUUCGAGUCCCGUACGGAACG was 0.602; that for GUUCCGUUGGCGUAAUGGUAACGCGUCCGCCUCCUAAGGAGAAGACUGCGGGUUCGAGUCCUGUACGGAACG was at most 0.5.
On to GUUCCGUUGGCGUAAUGGUAACGCGUCCCCCUCCUAAGGAGAAGACUACGGGUUCGAGUACUGUACGGAACG, for which the yeast fitness was at most 0.5.
In the case of GUUCCGUUGGCGUAAUGGUAACGCGUCCCCCUCCUCAGGAGAAGACUGCGGGUUCGAGUCCCGUACGGAACG, the yeast fitness worked out at 0.579.
Turning to GUUCCGUUGGCGUAAUGGUAACGCGUCCCCCUCCUAUGGAGAAGACUGCGGGUUCGCGUCCCGUACGGUCCG, the yeast fitness is at most 0.5.
With GUUCCGUUGGCGUAAUGGUAACGCGUCCCCCUCCUAAAGCGAAGGCUACGGGUUCGAGUCCCGUACGGAACG, the yeast fitness was at most 0.5.
The value for GUUCCGUUGGCGUAAUGGUAACGCGUCCCCCUCCUAAGGAGGAGACUGCGGGUUUGAGUCCCGUACGGAUCG was at most 0.5; that for GUUCCGUUGGCGUAAUGGUAACGCGUCCCCCUGCUAAAGAGAAGACUGCGGGUCCGAGUCCCGGACGGAACG was at most 0.5; that for GUUCCGUUGGCGUAAUGGUAACGCGUCCCCCUCCUAAGGAGAAGACUGCGGGUUCGAGUCGCGUACGGAACG was 0.583.
Take GUUCCGUUGGCGUAAUGGUAACGCGUCCCCCUGCUAAAGAGAAGACUGCGGGUUCGAGUCCCGGACGGAACG: the yeast fitness is at most 0.5.
As for GUUCCGUUGGCGUAAUGGUAACGCGUCCCCCUCCUAAGGAGAAGACUGCGGGUUCGAGUCCAGUACGGAACG, the yeast fitness amounted to 0.746.
The value for GUUCCGUUGGCGUAAUGGUAACGCGUCCCCCUCCUAAGGAGAAGACUGCGGGUUCGUGUCCCGUUCGGAACG was at most 0.5.
In the case of GUUCCGUUGGCGUAAUGGUAACGCGUCACCCUCCCACGGAGAAGACUGCGGGUUCGAGUCCCGAACAGAACG, the yeast fitness is at most 0.5.
On to GUUCCGUUGGCGUAAUGGUAACGCGUCCCCCUCCUAAGGAGAAGUCUCCGGGUUCGAGUCCCGUACGGAACG, for which the yeast fitness stood at 0.638.
The result for GUUCCGUUGGCGUAAUGGUAACGCGUCCCCCUCCUAAGGACAAGACUGCGGGUUCGAGUACCGUAUGGAACG reads at most 0.5; that for GUUCCGUUGGCGUAAUGGUAACGCGUCCCCCUACUAAGGAGCAGUCUGCGGGUUCGAGUCCCGUACGGCACG, 0.622.
For GUUCCGUUGGCGUAAUGGUAACGCGUCCCCCUCCUAAGGAGAAGACUGCGGGUUCGAGUCCCGUACGGACCG, the yeast fitness is 0.878.
Turning to GUUCCGUUGGCGUAAUGGUAACGCGUCCCCCUCCUAAGGAGAAGAAUGCGGGUUCGAGUCCCGUACGGAACG, the yeast fitness came to 0.992.
In the case of GUUCCGUUGGCGUAAUGGUAACGCGUCCCCCUCCUAAGGAGAAGAGUGCGGGUUCGAGUCCCGUACGGAACG, the yeast fitness stood at 1.08.
As to GUUCCGUUGGCGUAAUGGUAACGCGUCACCCUCCGAAGGAGAAGACUGCGGGUUCGAGUCCAGUACGGAACG, the yeast fitness was at most 0.5.
For the variant GUUCCGUUGGCGUAAUGGUAACGCGUCCCCCUCCUAAGGAGAAGACUGUGGGUUCGAGUCCCUUACGGAACG, the yeast fitness is 0.531.
With GUUCCGUUGGCGUAAUGGUAACGCGUCCCCCUCUUAAGGAGAAGACUGCGGGUUUGAGUCACGUACGGAACG, the yeast fitness was determined as 0.592.
The result for GUUCCGUUGGCGUAAUGGUAACGCGUCCCCCUCCUAAGGAGAAGACUGCGGGUUCGAGUGCCGUACGGAACG reads 0.572; that for GUUCCGUUGGCGUAAUGGUAACGCGUCCCCCUCCUAAGGAGAAGACUGCGGGUUCGAGUACCGUACGGAACG, 0.632.
